Source: PubChem BioAssay (several laboratories)
Most compounds without a hit are left out; they make up all but 3.7% or so of the library.
14-3-3 Bad inh: disrupts binding of bovine 14-3-3 zeta to phospho-Bad peptide. 220,000 compounds, 0.71% hits. TR-FRET 14-3-3zeta/Dy647-pBad peptide displacement, 1 h. AID 781. inhibition, % at 21.7 µM. P63103;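 active means inhibition above about 70%, limit read from the data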;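 further: 0% = full 14-3-3 plus peptide FRET controls and 100% = background without 14-3-3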
RBBP9 inh: inhibitors of human serine hydrolase RBBP9. recombinant RBBP9, FP-Rh probe fluorescence polarization. AID 1515. inhibition, % at 7.94 µM. 220,000 compounds, 0.2% hits;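 active means inhibition above the campaign mean of all tested compounds plus 3 SD, cut at about 14% in these data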;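 further: plate controls were DMSO wells with RBBP9 for no effect and wells lacking RBBP9 protein for full effect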
Target sequence (O75884 whole entry, looked up): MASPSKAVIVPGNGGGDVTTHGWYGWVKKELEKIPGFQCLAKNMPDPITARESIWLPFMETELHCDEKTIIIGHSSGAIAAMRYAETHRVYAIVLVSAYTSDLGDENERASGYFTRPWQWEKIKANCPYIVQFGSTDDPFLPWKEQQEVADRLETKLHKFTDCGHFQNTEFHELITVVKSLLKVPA
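System: RBBP9 protein | Quantity: 2.5 µM RBBP9 dispensing solution, before mixing | Reagent: FP-Rh probe, 375 nM dispensing solution | Timing: Enzyme-compound preincubation 30 min, then probe labeling 45 min, 25 °C | Measured by: Fluorescence polarization | Read-out: % inhibition | Replication: One well per compound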
EBV gp42 inh: blocks Epstein-Barr virus glycoprotein 42 binding; Q1HVG2; inhibition, % (tested at 21.74 µM); 220,000 compounds, 0.42% hits; Fluorescence polarization binding assay, mP read-out; in the data active means inhibition above about 50%
Target sequence (Q1HVG2 whole entry, looked up): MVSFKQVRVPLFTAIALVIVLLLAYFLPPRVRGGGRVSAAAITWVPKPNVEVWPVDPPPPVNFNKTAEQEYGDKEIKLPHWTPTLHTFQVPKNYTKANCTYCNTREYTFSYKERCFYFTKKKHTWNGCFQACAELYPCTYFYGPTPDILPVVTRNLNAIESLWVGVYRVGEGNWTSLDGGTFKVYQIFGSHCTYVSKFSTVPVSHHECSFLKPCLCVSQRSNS
eIF4E-4G inh: inhibitors of eIF4E and eIF4G interaction in translation initiation | TR-FRET eIF4E-eIF4GI(517-606) binding, 2 h | inhibition, % at 21.7 µM | 220,000 compounds, 0.37% hits | AID 782;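 further: 0% = full FRET control wells and 100% = background wells lacking eIF4GI fragment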
NCF1 inh: inhibitors of human p47phox binding; P14598; p47phox/p22phox peptide binding, fluorescence polarization, 2 h; inhibition, % at 24.7 µM; 220,000 compounds, 0.53% hits; AID 1274;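 further: 0% = p47phox with labelled peptide and 100% = labelled peptide alone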
WT yeast gro inh: growth inhibition of WT yeast, mitochondrial fusion screen | mitochondrial fusion phenotypic screen, WT strain | inhibition, % at 10 µM | 190,000 compounds, 2.1% hits | AID 1362; in the data active means inhibition above about 58%; tested in S. cerevisiae
* = called active by the depositor; nt = not tested or not shown.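 How the source made its calls, unless noted: active means inhibition above about 30% (limit read from the data); inactive means the rest.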

SMILES	14-3-3 Bad inh	RBBP9 inh	EBV gp42 inh	eIF4E-4G inh	NCF1 inh	WT yeast gro inh
Cc1ccc(NC(=O)c2cccs2)cc1S(=O)(=O)Nc1cccc(Cl)c1	0	-30	9	3	-36	70*
CC(C)c1ccc(NC(=O)CNS(=O)(=O)c2ccc(F)cc2)cc1	-5	2	-1	6	-6	-2
CCOC(=O)c1cnn(Cc2ccccc2)c1N	4	-8	-23	1	9	-13
Cc1nc(-c2noc(-c3ccc(Cl)cc3)n2)c(C(F)(F)F)o1	-3	-8	-4	-5	-2	nt
O=C(NNS(=O)(=O)c1ccccc1[N+](=O)[O-])c1ccc(F)cc1	-9	-5	-9	-2	1	-13
CCCCN(CC)S(=O)(=O)c1ccc(C(=O)N(CCCN(C)C)c2nc3cc(C)cc(C)c3s2)cc1	13	-6	-15	10	36*	96*
COC(C[C@@H]1O[C@@H]1[C@H](O)COCc1ccccc1)OC	-5	nt	-3	-3	-14	nt
O=[N+]([O-])c1ccc(C2(O)CN(c3ccccc3)C3=[N+]2CCS3)cc1 (stereo not drawn)	0	-4	-8	-2	-1	9
CCc1ccc(Nc2nc(N)nc(CSc3nc4ccccc4s3)n2)cc1	6	-16	6	6	-5	72*
Cc1ccccc1-c1cc(=O)c2c(O)cccc2o1	0	nt	-21	3	-5	nt
CCc1ccc(OCC(=O)N/N=C\c2ccco2)c([N+](=O)[O-])c1	16	3	14	16	-4	6
CNC(=O)c1nn(-c2ccc(Cl)cc2)ccc1=O	-1	-6	23	-10	6	98*
COc1ccc2c(c1)CCc1c-2n[nH]c1C(=O)O	-14	3	-11	-5	-5	72*
Cc1cccc(NC(=S)N(Cc2ccc(Br)cc2)Cc2ccc(C(=O)O)cc2)c1	-19	-5	-10	3	-14	0
O=C(CSc1nc2ccc(Nc3nc(N4CCCC4)nc(N4CCCC4)n3)cc2s1)NCc1ccco1	-1	1	-15	92*	-21	nt
Cc1cc(C)nc(NS(=O)(=O)c2ccc(N)cc2)n1	4	4	3	-3	-4	0
O=C(COC(=O)Cc1ccc(Cl)cc1)Nc1ccccc1-c1ccccc1	0	3	-9	1	-6	5
Cn1ccnc1C(O)(c1ccccc1)c1nccn1C	-3	-1	-15	2	48*	nt
CCCCNC(=O)CN1C(=O)c2cccc(N)c2C1=O	-6	0	63*	2	-7	-15
CC(C)(C)NC(=O)COC(=O)c1cc(S(=O)(=O)N2CCCCC2)ccc1N1CCOCC1	0	4	-18	-4	-6	-6
CCc1n[nH]c(=O)n1Cn1c(CC)n[nH]c1=O	4	-2	-4	-8	37*	7
CCOC(=O)C1=C(c2ccccc2)NC(N)=NC1c1ccc(OCc2ccc(Cl)cc2)c(OC)c1 (stereo not drawn)	94*	-7	2	37*	71*	nt
O=C(/C=C/c1ccco1)Nc1ccccc1N1CCCCC1	0	-6	11	2	-4	70*
Cc1ccc2oc(=O)c(/C=C(\O)c3ccccc3)nc2c1	3	-3	59*	1	-9	-6
COc1ccc2ccccc2c1CN1CCCC(CO)C1 (stereo not drawn)	31	3	1	-1	0	3
C=CCn1c(=NC(=O)C2COc3ccccc3O2)sc2cccc(OC)c21 (stereo not drawn)	-1	-2	-11	3	-9	nt
Cc1cc(S(=O)(=O)N2CCN(c3ccccc3C)CC2)ccc1F	-7	-2	-19	0	-14	61*
Cc1ccc(C2c3c(oc4ccccc4c3=O)C(=O)N2c2nnc(C)s2)o1 (stereo not drawn)	nt	5	nt	nt	nt	nt
CC(=O)C1=C(C)NC(=O)CC1c1ccc(Br)cc1 (stereo not drawn)	-20	-6	-11	1	-6	-19
